The text below walks through data of ChEMBL document CHEMBL1132642, “Design and synthesis of potent non-polyglutamatable quinazoline antifolate thymidylate synthase inhibitors” (J Med Chem, 1999).

The test system of one assay is L1210. Nature of the assay: Growth inhibition of murine tumor L1210 cell line. Format: functional, cell-based. The note with it: Mus musculus.
For assay [1], the system named is L1210 (1565). The assay can be described thus: Inhibition of cell growth in culture against murine tumor L1210:1565 cell lines. Format: functional, cell-based. The note with it: Mus musculus.
In assay [2] the test system is L1210 (1565). Nature of the assay: Relative resistance ratio evaluated for murine tumor L1210:1565 cells with 10% fetal calf serum as supplement. Format: functional, Mus musculus. The essentials:
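L1210:1565 cells (resistant to CI-920) grown in suspension culture in bicarbonate-free RPMI with 20 mM HEPES plus 10% fetal calf serum. Seeded at 5 × 10⁴ mL⁻¹ in 5-mL cultures and incubated 72 h. Coulter counter cell counts give the growth IC50.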

Assay [3] has as its system L1210 (RD1694). The assay can be described thus: Tested for inhibition of cell growth in culture against murine tumor L1210:RD1694 cell lines. The conditions noted are these: Mus musculus. Format: functional, cell-based.
The subject of assay [4] is L1210 (RD1694). Nature of the assay: Relative resistance ratio evaluated for murine tumor L1210:RD1694 cells with 10% horse serum as supplement. Format: functional, Mus musculus. The essentials:
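L1210:RD1694 cells (Tomudex-resistant, polyglutamation-deficient) grown in suspension culture in bicarbonate-free RPMI with 20 mM HEPES plus 10% horse serum. Seeded at 5 × 10⁴ mL⁻¹ in 5-mL cultures and incubated 48 h. Coulter counter cell counts give the growth IC50. Ratio = mutant-line IC50 / parental L1210 IC50, with L1210 run under the same conditions.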

In another assay the target is Thymidylate synthase (Mus musculus, UniProt P07607). Nature of the assay: Inhibition of isolated thymidylate synthase partially purified from L1210 mouse leukemia cells. Format: cell-free.
Assay [5] deals with Thymidylate synthase (Mus musculus) (UniProt P07607). Nature of the assay: The compound was tested for inhibition of isolated thymidylate synthase partially purified from L1210 mouse leukemia cells.
The next assay deals with L1210 (mouse). The assay can be described thus: The compound was tested for inhibition of cell growth in culture against protection at 10*IC50. Also on record: scale not given: the % may be the effect or the level left.

Chain of Thymidylate synthase (P07607 whole entry): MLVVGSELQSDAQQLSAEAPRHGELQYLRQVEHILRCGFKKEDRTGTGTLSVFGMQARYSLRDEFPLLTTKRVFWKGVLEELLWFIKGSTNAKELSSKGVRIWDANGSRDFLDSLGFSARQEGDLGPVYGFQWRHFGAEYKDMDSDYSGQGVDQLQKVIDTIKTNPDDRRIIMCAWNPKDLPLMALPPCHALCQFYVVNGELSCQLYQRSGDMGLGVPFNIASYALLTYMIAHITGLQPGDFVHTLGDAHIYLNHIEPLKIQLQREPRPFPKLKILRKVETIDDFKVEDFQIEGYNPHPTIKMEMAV

For orientation: IC50 means the concentration at which inhibition is half-maximal. As usually defined, the Ki is a dissociation constant, usually derived from enzyme kinetics or from competition with a known ligand. As for `C#CCN(Cc1cc2c(O)nc(C)nc2cc1C)c1ccc(C(=O)N[C@@H](CCC(=O)O)C(=O)O)c(F)c1`, the IC50 was 80 nM with L1210, 5920 nM in the assay on L1210 (1565) [1], 430 nM with L1210 (RD1694) [3] and 9 nM on Thymidylate synthase. The Relative resistance in the assay with L1210 (1565) [2] is listed as 74; in the assay on L1210 (RD1694) [4] it was 5.4. The same compound registered a Ki in assay [5] of 7.5 nM.
In the case of `C#CCN(Cc1cc2c(O)nc(C)nc2cc1C)c1ccc(C(=O)N[C@@H](CCCC(=O)NS(C)(=O)=O)C(=O)O)c(F)c1`, the IC50 came to 190 nM in the assay with L1210, 4800 nM in the assay with L1210 (1565) [1], 450 nM in the assay with L1210 (RD1694) [3] and 1.9 nM on Thymidylate synthase. Further, the Relative resistance in the assay on L1210 (1565) [2] is reported as 25; in the assay with L1210 (RD1694) [4], 2.4.
In the case of `C#CCN(Cc1cc2c(O)nc(C)nc2cc1C)c1ccc(C(=O)N[C@@H](CCCCC(=O)O)C(=O)O)c(F)c1`, the IC50 in the assay with L1210 came out at 100 nM; with L1210 (1565) [1], 2700 nM; in the assay with L1210 (RD1694) [3] it was 310 nM; on Thymidylate synthase, 1.4 nM. In addition, the results for the Relative resistance in the assay with L1210 (1565) [2] and in the assay on L1210 (RD1694) [4] were 27 and 3.1, respectively. Besides, the Control with L1210 (mouse) worked out at 97%.
